Results taken from ChEMBL document CHEMBL4145557, “Discovery of Tirasemtiv, the First Direct Fast Skeletal Muscle Troponin Activator” (ACS Med Chem Lett, 2018).

What was measured:
Oryctolagus cuniculus [1] = species on record: Oryctolagus cuniculus; experiment: (§1) Activation of troponin in rabbit fast skeletal muscle fibers assessed as increase in calcium stimulated activity by measuring compound concentration that produces 30% increase in tension at 25% of calcium concentration needed for maximal response by […]
Summary of the method: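 Skinned-fiber tension assay on a mounted fiber, measuring the force–calcium relationship. Fast fibers are rabbit psoas; slow fibers are primarily slow rabbit semimembranosus. DF30 is the concentration giving a 30% increase in tension at 25% of the calcium level needed for a maximal response in control preparations.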

Oryctolagus cuniculus [2] = species on record: Oryctolagus cuniculus; experiment: as §1, with “40%” for “30%”, “myofibril ATPase activity” for “tension”
Summary of the method: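 Myofibril ATPase rate (used as a surrogate for force), with fast-skeletal myofibrils from rabbit muscle. For cardiac and slow-skeletal activity, mixed sarcomeres combine myosin and thin-filament preparations from fast, slow or cardiac muscle. AC40 is the concentration giving a 40% increase in ATPase activity at 25% of the calcium level needed for a maximal response in control preparations. Duplicate experiments.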

[3] = Volume of distribution at steady state in Sprague-Dawley rat at 1 mg/kg, po or 1 mg/kg iv via bolus by HPLC method; type: ADME, organism-based; conditions: Sprague-Dawley, in vivo, read-out: Vdss
Summary of the method: (§2)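 Pharmacokinetics at a dose of 1 mg/kg, comparing oral and intravenous administration to derive bioavailability, clearance and steady-state volume of distribution. In rats, compounds were dosed as crystalline suspensions.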

[4] = Extraction ratio in rat liver microsomes measured up to 90 mins by HPLC/MS/MS analysis; type: ADME, microsome; conditions: read-out: ERH
[5] = Extraction ratio in dog liver microsomes measured up to 90 mins by HPLC/MS/MS analysis; type: ADME, Canis lupus familiaris, microsome; conditions: read-out: ERH
[6] = Fraction unbound in rat plasma at 5 uM after 6 hrs by equilibrium dialysis based HPLC method; type: ADME, cell-free
Rattus norvegicus [7] = experiment: Oral bioavailability in Sprague-Dawley rat at 1 mg/kg by HPLC method; type: ADME, organism-based; conditions: in vivo; summary of the method: as §2
[8] = Fraction unbound in human plasma at 5 uM after 6 hrs by equilibrium dialysis based HPLC method; type: ADME, cell-free
Mus musculus = experiment: Volume of distribution at steady state in mouse at 1 mg/kg, po or 1 mg/kg iv via bolus by HPLC method; type: ADME, organism-based; conditions: in vivo; summary of the method: as §2
Rattus norvegicus [9] = experiment: Increase in muscle force in rat extensor digitorum longus muscle dosed systemically measured every two mins by in situ live fiber activity assay; type: functional, organism-based
[10] = Extraction ratio in mouse liver microsomes measured up to 90 mins by HPLC/MS/MS analysis; type: ADME, microsome; conditions: read-out: ERH
Cytochrome P450 1A2 [11] = biological target: T1, Cytochrome P450 1A2 (Homo sapiens, UniProt P05177); experiment: Inhibition of CYP1A2 in human liver microsomes using phenacetin as substrate in presence of NADP; type: ADME
T1 sequence (P05177 whole entry): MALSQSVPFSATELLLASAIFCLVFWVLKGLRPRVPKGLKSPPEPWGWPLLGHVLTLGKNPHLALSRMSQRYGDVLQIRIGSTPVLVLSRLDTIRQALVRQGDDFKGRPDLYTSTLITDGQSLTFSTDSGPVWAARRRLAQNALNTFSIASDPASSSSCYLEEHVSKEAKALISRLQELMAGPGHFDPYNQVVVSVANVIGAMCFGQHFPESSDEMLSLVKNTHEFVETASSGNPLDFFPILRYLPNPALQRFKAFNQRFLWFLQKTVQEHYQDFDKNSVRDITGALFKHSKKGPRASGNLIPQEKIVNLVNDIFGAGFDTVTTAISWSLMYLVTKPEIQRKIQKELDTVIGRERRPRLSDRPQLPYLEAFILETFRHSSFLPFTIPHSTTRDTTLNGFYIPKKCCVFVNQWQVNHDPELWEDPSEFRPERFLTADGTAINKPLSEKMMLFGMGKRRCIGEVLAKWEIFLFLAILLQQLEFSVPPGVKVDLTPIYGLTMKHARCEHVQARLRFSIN

[12] = Extraction ratio in human liver microsomes measured up to 90 mins by HPLC/MS/MS analysis; type: ADME, microsome; conditions: read-out: ERH
Cytochrome P450 1A2 [13] = biological target: T1, Cytochrome P450 1A2; experiment: Time dependent inhibition of CYP1A2 in human liver microsomes using phenacetin as substrate preincubated for 30 mins followed by NADP addition; conditions: TDE = time-dependent effect
[14] = Oral bioavailability in mouse at 1 mg/kg by HPLC method; type: ADME, organism-based; conditions: in vivo; summary of the method: as §2
Canis familiaris = experiment: Volume of distribution at steady state in Beagle dog at 1 mg/kg, po or 1 mg/kg iv via bolus by HPLC method; type: ADME, organism-based, Canis lupus familiaris; conditions: in vivo; summary of the method: as §2
[15] = Apparent permeability of the compound in human Caco2 cells; type: ADME, cell-based; conditions: caco-2
[16] = Oral bioavailability in Beagle dog at 1 mg/kg by HPLC method; type: ADME, organism-based, Canis lupus familiaris; conditions: in vivo; summary of the method: as §2

SMILES: CC(C)(C)n1c(=O)[nH]c2ncc(Br)nc21
- EC30 (Oryctolagus cuniculus [1]): 4.6 µM
- EC40 (Oryctolagus cuniculus [2]): 0.8 µM

SMILES: CC[C@H](C)n1c(=O)[nH]c2ncc(Br)nc21
- EC30 (Oryctolagus cuniculus [1]): 5.1 µM
- EC40 (Oryctolagus cuniculus [2]): 1 µM

SMILES: CCC(CC)n1c(=O)[nH]c2ncc(C(F)(F)F)nc21
- EC40 (Oryctolagus cuniculus [2]): 11.3 µM

SMILES: C#Cc1cnc2nc(O)n(C(CC)CC)c2n1 [TIRASEMTIV]
- Vd [3]: 0.8 to 2.6 L/kg
- hepatic extraction ratio at 1.5 h [4]: 0.26 to 0.3
- hepatic extraction ratio at 1.5 h [5]: < 0.21
- EC30 (Oryctolagus cuniculus [1]): 0.3 µM
- Fu [6]: 6.9%
- F (Rattus norvegicus [7]): 98%
- Fu [8]: 1.9%
- EC40 (Oryctolagus cuniculus [2]): 0.1 µM
- Vdss (Mus musculus): 1 L/kg
- Activity (Rattus norvegicus [9]): Dose-dependent effect
- hepatic extraction ratio at 1.5 h [10]: 0.24
- IC50 (Cytochrome P450 1A2 [11]): 20 µM
- hepatic extraction ratio at 1.5 h [12]: < 0.2
- inhibition (INH) (Cytochrome P450 1A2 [13]): Tde
- bioavailability [14]: 43%
- Vdss (Canis familiaris): 1.7 L/kg
- Papp [15]: > 50 ×10⁻⁶ cm/s
- bioavailability [16]: 93%

SMILES: CC(C)(C)n1c(O)nc2ncc(Br)nc21
- hepatic extraction ratio at 1.5 h [4]: 0.3
- hepatic extraction ratio at 1.5 h [12]: 0.2

SMILES: C[C@@H](c1ccccc1)n1c(=O)[nH]c2ncc(S(C)(=O)=O)nc21
- EC40 (Oryctolagus cuniculus [2]): > 49 µM

SMILES: CC(=O)c1cnc2nc(O)n([C@@H](C)c3ccccc3)c2n1
- EC40 (Oryctolagus cuniculus [2]): > 49 µM

SMILES: CCC(CC)n1c(O)nc2ncc(C(F)(F)F)nc21
- hepatic extraction ratio at 1.5 h [4]: 0.2
- hepatic extraction ratio at 1.5 h [12]: < 0.2

SMILES: CCC(CC)n1c(O)nc2ncc(OC)nc21
- hepatic extraction ratio at 1.5 h [4]: > 0.7
- hepatic extraction ratio at 1.5 h [12]: < 0.2

SMILES: COc1cnc2[nH]c(=O)n([C@@H](C)c3ccccc3)c2n1
- EC40 (Oryctolagus cuniculus [2]): 8.9 µM

SMILES: C=Cc1cnc2[nH]c(=O)n(C(CC)CC)c2n1
- hepatic extraction ratio at 1.5 h [4]: > 0.7
- EC30 (Oryctolagus cuniculus [1]): 1.1 µM
- EC40 (Oryctolagus cuniculus [2]): 1.1 µM
- hepatic extraction ratio at 1.5 h [12]: 0.5

SMILES: CC#Cc1cnc2[nH]c(=O)n(C(CC)CC)c2n1
- EC40 (Oryctolagus cuniculus [2]): > 49 µM

SMILES: CCC(CC)n1c(=O)[nH]c2ncc(Br)nc21
- EC30 (Oryctolagus cuniculus [1]): 0.4 µM
- EC40 (Oryctolagus cuniculus [2]): 0.3 µM

SMILES: CC(C)n1c(=O)[nH]c2ncc(Br)nc21
- EC30 (Oryctolagus cuniculus [1]): 2.2 µM
- EC40 (Oryctolagus cuniculus [2]): 6 µM

SMILES: CCC(CC)n1c(=O)[nH]c2nccnc21
- EC40 (Oryctolagus cuniculus [2]): 14 µM

SMILES: O=c1[nH]c2ncc(-c3ccco3)nc2n1Cc1ccccc1
- EC40 (Oryctolagus cuniculus [2]): > 49 µM

SMILES: C=Cc1cnc2[nH]c(=O)n([C@@H](C)c3ccccc3)c2n1
- EC30 (Oryctolagus cuniculus [1]): 4.6 µM
- EC40 (Oryctolagus cuniculus [2]): 3.5 µM

SMILES: C[C@@H](c1ccccc1)n1c(=O)[nH]c2ncc(C#N)nc21
- EC40 (Oryctolagus cuniculus [2]): > 49 µM
